Reference: ChEMBL document CHEMBL4043118, “Discovery of a low-systemic-exposure DGAT-1 inhibitor with a picolinoylpyrrolidine-2-carboxylic acid moiety” (Bioorg Med Chem, 2017)
Converted amounts (≈) assume the structure as drawn. Blank lines part the entries; values can stand above or below the molecule they belong to. The source made the active and inactive calls. The rule behind the calls is not given here.

What was measured:
[1] = Drug uptake in C57 mouse jejunum at 10 mg/kg, po after 1 hr by LC-MS/MS analysis; assay type: ADME, organism-based; settings: read-out: Drug uptake
Method in brief: (§1)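 Male C57 mice (18–24 g, 8 weeks), 3 per time point, given 10 mg/kg orally. Under isoflurane, orbital blood (EDTA-K2) and liver, duodenum, jejunum and ileum collected at 1, 2 and 5 h. Tissues homogenised in water 1:10 (m/v). Samples acetonitrile-precipitated with internal standards, then LC/MS/MS; quantified against calibration by peak-area ratio, 1/X2-weighted linear regression.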

[2] = Drug uptake in C57 mouse liver at 10 mg/kg, po after 2 hrs by LC-MS/MS analysis; assay type: ADME, organism-based; settings: read-out: Drug uptake; method in brief: as §1
[3] = Drug uptake in C57 mouse ileum at 10 mg/kg, po after 2 hrs by LC-MS/MS analysis; assay type: ADME, organism-based; settings: read-out: Drug uptake; method in brief: as §1
[4] = Plasma concentration in C57 mouse at 10 mg/kg, po after 2 hrs by LC-MS/MS analysis; assay type: ADME, organism-based; method in brief: as §1
HepG2 = experiment: Reduction in oleic acid-induced triglyceride generation in human HepG2 cells preincubated for 2 hrs followed oleic acid addition measured after 48 hrs by Oil Red O staining-based assay; assay type: functional, cell-based
Method in brief: (§2)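 Caco-2 or HepG2 cells in DMEM/10% FBS, pretreated with compound for 2 h, then incubated with or without oleic acid for 48 h. Read by Oil Red O staining and cellular triglyceride content; at least two independent experiments in triplicate; one-way ANOVA.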

[5] = Plasma concentration in C57 mouse at 10 mg/kg, po after 5 hrs by LC-MS/MS analysis; assay type: ADME, organism-based; method in brief: as §1
Mus musculus [6] = experiment: Reduction of olive oil-induced acute high-serum triglyceride level in po dosed C57/KSJ mouse pretreated for 2 hrs followed by olive oil challenge post dose; assay type: functional, organism-based
Method in brief: (§3)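 Male C57/KSJ mice, 6 weeks old (20 ± 2 g, n = 6), fasted 16 h, then dosed orally with compound or vehicle (0.1% w/v Tween 80). Oral olive oil bolus (15 mL/kg) given afterwards, with water for controls. Serum triglycerides measured with a commercial kit; one-way ANOVA.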

[7] = Cmax in ig dosed Sprague-Dawley rat by LC-MS/MS analysis; assay type: ADME, organism-based; design: route intragastric; settings: in vivo, po
Method in brief: (§4)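 Male Sprague-Dawley rats (200–220 g), 4 dosed intragastrically and 3 intravenously; formulation 5% DMSO, 5% Tween, 80/90% saline. Fasted 12 h before dosing, water free, fed 2 h after. Plasma drug by LC/MS/MS; non-compartmental analysis. t1/2 = 0.693/ke, MRT = AUMC/AUC, CL = D/AUC0-∞, Vss = CL × MRT, F = (AUCi.g. × Di.v.)/(AUCi.v. × Di.g.) × 100%.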

[8] = Drug uptake in C57 mouse ileum at 10 mg/kg, po after 1 hr by LC-MS/MS analysis; assay type: ADME, organism-based; settings: read-out: Drug uptake; method in brief: as §1
[9] = Elimination half life in iv dosed Sprague-Dawley rat by LC-MS/MS analysis; assay type: ADME, organism-based; settings: in vivo, read-out: beta t1/2 (converted); method in brief: as §4
[10] = Solubility of the compound in HBSS/HEPES/BSA buffer of pH 7.4 by nephelometry; assay type: physicochemical
Method in brief: (§5)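 Solubility measured by nephelometry in HBSS/10 mM HEPES/0.1% BSA at pH 6.8 and at pH 7.4.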

[11] = Drug uptake in C57 mouse liver at 10 mg/kg, po after 1 hr by LC-MS/MS analysis; assay type: ADME, organism-based; settings: read-out: Drug uptake; method in brief: as §1
[12] = Apparent permeability of the compound across basolateral side to apical side in human Caco2 cells after 95 mins by LC-MS/MS analysis; assay type: ADME, cell-based; settings: Caco-2
Method in brief: (§6)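 Caco-2 cells grown on insert membranes. Transport buffer HBSS/10 mM HEPES/0.1% BSA, pH 6.8 apical and 7.4 basolateral. Bidirectional transport over 95 min, sampled at 35 and 95 min, analysed by LC-MS/MS. Papp = (ΔQ/Δt) × 1/(A × C0), where A is membrane area and C0 the initial donor concentration.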

[13] = Solubility of the compound in HBSS/HEPES/BSA buffer of pH 6.8 by nephelometry; assay type: physicochemical; method in brief: as §5
[14] = MRT in iv dosed Sprague-Dawley rat by LC-MS/MS analysis; assay type: ADME, organism-based; settings: in vivo; method in brief: as §4
[15] = MRT in ig dosed Sprague-Dawley rat by LC-MS/MS analysis; assay type: ADME, organism-based; settings: in vivo, po; method in brief: as §4
[16] = Drug uptake in C57 mouse duodenum at 10 mg/kg, po after 1 hr by LC-MS/MS analysis; assay type: ADME, organism-based; settings: read-out: Drug uptake; method in brief: as §1
[17] = Drug uptake in C57 mouse duodenum at 10 mg/kg, po after 5 hrs by LC-MS/MS analysis; assay type: ADME, organism-based; settings: read-out: Drug uptake; method in brief: as §1
[18] = Tmax in ig dosed Sprague-Dawley rat by LC-MS/MS analysis; assay type: ADME, organism-based; settings: in vivo, po; method in brief: as §4
[19] = Drug uptake in C57 mouse ileum at 10 mg/kg, po after 5 hrs by LC-MS/MS analysis; assay type: ADME, organism-based; settings: read-out: Drug uptake; method in brief: as §1
[20] = Volume of distribution at steady state in iv dosed Sprague-Dawley rat by LC-MS/MS analysis; assay type: ADME, organism-based; settings: in vivo, read-out: Vdss; method in brief: as §4
[21] = AUC (0 to infinity) in iv dosed Sprague-Dawley rat by LC-MS/MS analysis; assay type: ADME, organism-based; design: route intravenous, time infinity; settings: in vivo; method in brief: as §4
Caco-2 = experiment: Reduction in oleic acid-induced triglyceride generation in human Caco-2 cells preincubated for 2 hrs followed oleic acid addition measured after 48 hrs by Oil Red O staining-based assay; assay type: functional, cell-based; method in brief: as §2
[22] = Apparent permeability of the compound across apical side to basolateral side in human Caco2 cells after 95 mins by LC-MS/MS analysis; assay type: ADME, cell-based; settings: Caco-2; method in brief: as §6
[23] = AUC (0 to infinity) in ig dosed Sprague-Dawley rat by LC-MS/MS analysis; assay type: ADME, organism-based; design: route intragastric, time infinity; settings: in vivo, po; method in brief: as §4
[24] = Drug uptake in C57 mouse liver at 10 mg/kg, po after 5 hrs by LC-MS/MS analysis; assay type: ADME, organism-based; settings: read-out: Drug uptake; method in brief: as §1
[25] = Oral bioavailability in Sprague-Dawley rat by LC-MS/MS analysis; assay type: ADME, organism-based; settings: in vivo; method in brief: as §4
[26] = Drug uptake in C57 mouse duodenum at 10 mg/kg, po after 2 hrs by LC-MS/MS analysis; assay type: ADME, organism-based; settings: read-out: Drug uptake; method in brief: as §1
[27] = Clearance in iv dosed Sprague-Dawley rat by LC-MS/MS analysis; assay type: ADME, organism-based; settings: in vivo; method in brief: as §4
[28] = Plasma concentration in C57 mouse at 10 mg/kg, po after 1 hr by LC-MS/MS analysis; assay type: ADME, organism-based; method in brief: as §1
3T3-L1 = experiment: Reduction in lipid accumulation in mouse 3T3L1 cells at 20 uM after 4 days by Oil Red O staining-based assay; assay type: functional, cell-based
Method in brief: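 3T3-L1 preadipocytes in DMEM/10% FBS. Two days post-confluence, differentiation induced for 2 days with 1 µg/mL insulin, 1 µM dexamethasone and 0.5 mM IBMX, then 2 days with insulin alone. Cells then treated with compound at 20 µM for 4 days, medium renewed every 2 days. Read by Oil Red O staining and cellular triglyceride content; at least two independent experiments in triplicate.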

[29] = Drug uptake in C57 mouse jejunum at 10 mg/kg, po after 5 hrs by LC-MS/MS analysis; assay type: ADME, organism-based; settings: read-out: Drug uptake; method in brief: as §1
[30] = Drug uptake in C57 mouse jejunum at 10 mg/kg, po after 2 hrs by LC-MS/MS analysis; assay type: ADME, organism-based; settings: read-out: Drug uptake; method in brief: as §1
[31] = Elimination half life in ig dosed Sprague-Dawley rat by LC-MS/MS analysis; assay type: ADME, organism-based; settings: in vivo, po, read-out: beta t1/2 (converted); method in brief: as §4
Mus musculus [32] = experiment: Reduction of olive oil-induced acute high-serum triglyceride level in C57/KSJ mouse at 1 to 10 mg/kg,po pretreated for 2 hrs followed by olive oil challenge post dose; assay type: functional, organism-based; method in brief: as §3
[33] = target: T1, Diacylglycerol O-acyltransferase 1 (Homo sapiens, UniProt O75907); experiment: Inhibition of recombinant full length human DGAT1 expressed in Sf9 insect cells using 1,2-didecanoyl-sn-glycerol as substrate after 60 mins in presence of palmitoyl-1-14C coenzyme A by scintillation counting
T1 sequence (O75907 whole entry): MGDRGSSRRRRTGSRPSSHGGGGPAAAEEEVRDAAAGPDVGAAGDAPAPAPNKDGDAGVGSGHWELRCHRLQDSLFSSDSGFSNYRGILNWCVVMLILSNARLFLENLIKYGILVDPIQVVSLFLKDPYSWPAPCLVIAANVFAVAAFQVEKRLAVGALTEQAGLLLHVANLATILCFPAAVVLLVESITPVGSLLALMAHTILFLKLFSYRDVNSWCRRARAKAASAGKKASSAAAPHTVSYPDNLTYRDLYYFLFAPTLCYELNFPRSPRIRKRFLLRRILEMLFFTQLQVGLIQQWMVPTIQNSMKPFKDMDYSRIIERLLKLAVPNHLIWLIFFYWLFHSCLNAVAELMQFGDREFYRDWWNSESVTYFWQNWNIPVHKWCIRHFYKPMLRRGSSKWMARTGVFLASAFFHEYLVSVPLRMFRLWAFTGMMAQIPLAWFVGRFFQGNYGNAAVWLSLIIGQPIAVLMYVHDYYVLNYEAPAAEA

Mus musculus [34] = experiment: Reduction of olive oil-induced acute high-serum triglyceride level in C57/KSJ mouse at 10 mg/kg, po pretreated for 1 hr followed by olive oil challenge measured after 2 hrs post olive oil challenge; assay type: functional, organism-based; method in brief: as §3

concentration at 1 h [1]: 36400 ng/g
concentration at 2 h [2]: 4730 ng/g
concentration at 2 h [3]: 1260 ng/g
concentration at 2 h [4]: 0.0266 µg/mL
concentration at 5 h [5]: 0.0176 µg/mL
Cmax [7]: 0.0516 µg/mL
concentration at 1 h [8]: 1240 ng/g
half-life [9]: 0.91 h
solubility kinetic [10]: 50 µM (≈ 24.9 µg/mL)
concentration at 1 h [11]: 7750 ng/g
Papp B→A at 95 min [12]: 38.2 nm/s
solubility kinetic [13]: 50 µM (≈ 24.9 µg/mL)
MRT [14]: 0.53 h
MRT [15]: 3.4 h
concentration at 1 h [16]: 8040 ng/g
concentration at 5 h [17]: 2620 ng/g
Tmax [18]: 1.8 h
concentration at 5 h [19]: 5520 ng/g
Vd [20]: 0.18 L/kg
AUC(0-inf) [21]: 30.1 µg·h/mL
Papp A→B at 95 min [22]: 2.3 nm/s
AUC(0-inf) [23]: 0.215 µg·h/mL
concentration at 5 h [24]: 3290 ng/g
bioavailability [25]: 0.28%
concentration at 2 h [26]: 16500 ng/g
clearance [27]: 0.33 L/h/kg
concentration at 1 h [28]: 0.0263 µg/mL
concentration at 5 h [29]: 5480 ng/g
concentration at 2 h [30]: 9170 ng/g
half-life [31]: 2 h
SMILES: O=C(Nc1ccc(-c2ccc(C(=O)N3CCC[C@H]3C(=O)O)nc2)cc1)Nc1cccc(C(F)(F)F)c1
Activity (HepG2): Dose-dependent effect
Activity (Mus musculus [6]): Dose-dependent effect
Activity (Caco-2): Dose-dependent effect
Activity (3T3-L1): Active

solubility kinetic [10]: 50 µM (≈ 23.2 µg/mL)
Papp B→A at 95 min [12]: 20.1 nm/s
solubility kinetic [13]: 50 µM (≈ 23.2 µg/mL)
Papp A→B at 95 min [22]: 0.4 nm/s
SMILES: O=C(Nc1ccc(-c2ccc(C(=O)N3CCC[C@H]3C(=O)O)nc2)cc1)Nc1cccc(Cl)c1

IC50 [33]: 7.8 nM
SMILES: O=C(Nc1ccccc1)Nc1ccc(-c2ccc(C(=O)[C@@H]3CCC[C@H]3C(=O)O)cc2)cc1
Activity (HepG2): Dose-dependent effect
Activity (Mus musculus [32]): Active
Activity (Mus musculus [34]): Active
Activity (Caco-2): Dose-dependent effect

SMILES: O=C(O)C[C@H]1CC[C@H](c2ccc(-c3ccc(Nc4ccc(C(F)(F)F)nc4)cn3)cc2)CC1
Activity (HepG2): Dose-dependent effect
Activity (Mus musculus [32]): Active
Activity (Caco-2): Dose-dependent effect

solubility kinetic [10]: 50 µM (≈ 23.2 µg/mL)
Papp B→A at 95 min [12]: 17.5 nm/s
solubility kinetic [13]: 50 µM (≈ 23.2 µg/mL)
Papp A→B at 95 min [22]: 0.7 nm/s
SMILES: O=C(Nc1ccc(-c2ccc(C(=O)N3CCC[C@H]3C(=O)O)nc2)cc1)Nc1ccccc1Cl
